These results are taken from PMC2697266 (Nature, 2009).

Assay [1] concerns mice transplanted with transduced bone marrow progenitors. Kind of assay: Murine bone marrow transplantation leukemogenic assay. It is filed as in vivo. The note with it: 12 mice. The method in brief: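 Lin- marrow from femur and tibia (balb/C or b/6) was prestimulated 2-3 days with SCF, 5ng/mL FLT3 ligand, IL3 and IL6. Cells were infected with MSCV retrovirus encoding 3xFLAG fusion or empty vector. 100,000 cells were injected via tail vein into sublethally irradiated syngeneic mice, 12 per group, and leukemia kinetics were followed.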

The subject of assay [2] is Ezh2 or Suz12, H3K27me3 at Hox-A clusters. As to the kind of experiment: ChIP, polycomb factors and H3K27me3 at Hox-A cluster. It is filed as cell-based, murine. The note with it: NJL-infected progenitors, qualitative. Summed up:
(§1)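 Mouse Lin- marrow cells were cytokine-stimulated, retrovirally transduced, selected with 1μg/mL puromycin and kept in SCF-only medium. ChIP used 1∼2 million cells for histone marks and 2∼3 million for other factors (p300 antibody 10μg). Equal nonspecific IgG served as antibody control and Chr8Int as negative locus. Triplicate SYBR qPCR gave % of input and fold over IgG.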

The subject of assay [3] is WDR5, RBBP5, and MLL2 on Hoxa9. As to the kind of experiment: ChIP, WDR5, RBBP5 and MLL2 on Hoxa9. The assay is classed as cell-based, murine. The note with it: marrow progenitors 15 days after transduction; qualitative. Summed up:
as §1

The test system of another assay is H3K4me3 or H3. As to the kind of experiment: CoIP in transiently transfected 293 cells. It is filed as binding. The note with it: qualitative. Summed up: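 Nuclei underwent limited micrococcal nuclease digestion to release mainly mononucleosomes, and insoluble material was removed by centrifugation. Supernatant was incubated with FLAG- or HA-agarose, or with magnetic beads coupled to anti-H3K4me3 or control antibodies. After extensive washing, precipitated proteins were analysed by immunoblot.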

For a further assay, the system named is p300 on Hoxa9. Kind of assay: ChIP, p300 recruitment on Hoxa9. It is filed as cell-based, murine. Particulars: 15 days after transduction; qualitative. Summed up: as §1
In the next assay the test system is H3K27ac on Hoxa9. Kind of assay: ChIP, Hoxa9-associated H3 acetylation. Particulars: marrow progenitors 15 days after transduction, NJL-transduced cells. It is filed as cell-based, murine. Summed up:
as §1

B1: NJL: NUP98 amino acids 1-514 fused to amino acids 1489-1690 of JARID1A transcript variant 1 (protein)
chain: MFNKSFGTPFGGGTGGFGTTSTFGQNTGFGTTSGGAFGTSAFGSSNNTGGLFGNSQTKPGGLFGTSSFSQPATSTSTGFGFGTSTGTANTLFGTASTGTSLFSSQNNAFAQNKPTGFGNFGTSTSSGGLFGTTNTTSNPFGSTSGSLFGPSSFTAAPTGTTIKFNPPTGTDTMVKAGVSTNISTKHQCITAMKEYESKSLEELRLEDYQANRKGPQNQVGAGTTTGLFGSSPATSSATGLFSSSTTNSGFAYGQNKTAFGTSTTGFGTNPGGLFGQQNQQTTSLFSKPFGQATTTQNTGFSFGNTSTIGQPSTNTMGLFGVTQASQPGGLFGTATNTSTGTAFGTGTGLFGQTNTGFGAVGSTLFGNNKLTTFGSSTTSAPSFGTTSGGLFGNKPTLTLGTNTNTSNFGFGTNTSGNSIFGSKPAPGTLGTGLGAGFGTALGAGQASLFGNNQPKIGGPLGTGAFGAPGFNTTTATLGFGAPQAPVALTDPNASAAQQAVLQQHINSLTYSPFGMEEKPLKVKGKDSSEKKRKRKLEKVEQLFGEGKQKSKELKKMDKPRKKKLKLGADKSKELNKLAKKLAKEEERKKKKEKAAAAKVELVKESTEKKREKKVLDIPSKYDWSGAEESDDENAVCAAQNCQRPCKDKVDWVQCDGGCDEWFHQVCVGVSPEMAENEDYICINCAKKQGPVSPGPAPPPSFIMSYKLPMEDLKETS
modifications: left off: 3xFLAG, N-terminal, kept
For B1, in assay [1], the “average time to death of AML” value worked out at 69 days. Further, the “restriction of polycomb factors (Ezh2 or Suz12)” value in assay [2] is “restricted within Hoxa11-a13”. Also, in assay [3], the “WDR5, RBBP5, and MLL2 on Hoxa9” value is “high levels”. In the assay on H3K4me3 or H3, the “association with H3K4me3 or H3” value was “associated with H3K4me3 or H3”. For the same molecule, the “p300 recruitment on Hoxa9” value with p300 on Hoxa9 is “recruitment of p300”. In the assay with H3K27ac on Hoxa9, the “elevation of H3K27ac on Hoxa9” value is > 2,000 fold.
